# Hits are enriched below; roughly 1.7% of the tested compounds scored in any of these assays.
# Scp-1 inhibitor – blocks human Scp-1 phosphatase activity; Q9GZU7; Recombinant Scp1, phosphopeptide, malachite green phosphate absorbance; inhibition, % at 20 µM; 0.88% of 340,000 active; AID 493091;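 active = inhibition above about 50% at 20 µM, limit read from the data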
# Target sequence (Q9GZU7 76-261 limits assumed): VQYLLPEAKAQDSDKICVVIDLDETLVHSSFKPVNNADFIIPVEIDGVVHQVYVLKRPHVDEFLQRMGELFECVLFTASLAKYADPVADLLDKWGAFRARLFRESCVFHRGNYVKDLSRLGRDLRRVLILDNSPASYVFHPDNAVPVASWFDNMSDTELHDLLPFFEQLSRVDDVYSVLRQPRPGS
#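 Test system: SCP-1 catalytic domain; Buffer or medium: Acidic Tris acetate buffer with magnesium and detergent; Also added: Phosphorylated 17-residue peptide substrate; Compound: single 20 µM dose, 1% DMSO; Schedule: enzyme reaction 45 min at room temperature, colour 5 min, stabilisation 30 min; Signal: Phosphate-binding colour reagent, absorbance read at 630 nm.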
# STEP block – blocks human striatal-enriched tyrosine phosphatase | P54829 | recombinant STEP, OMFP fluorogenic substrate, fluorescence | inhibition, % at 20 µM | 0.25% of 360,000 active | AID 588621;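 active = inhibition at 20 µM, scaled per plate between control wells, above about 37%, limit read from the data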
#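 Measure: Control-normalized % inhibition with plate pattern correction | Test system: STEP phosphatase, cell-free reaction | Medium: pH 6.0 Bis-Tris with DTT and Tween 20 | Technique: Fluorescence, 480/540 nm | Times: Reaction 20 min, ambient temperature | Doses: Single compound dose of 20 µM, 1% DMSO final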
# LMPTP block – LMPTP (human) inhibition; 0.22% of 360,000 active; inhibition, % at 20 µM; recombinant LMPTP-A, OMFP fluorogenic substrate, fluorescence intensity; P24666;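 active = compounds that cut the enzyme signal by at least half of the control window in the single-dose screen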
# Target sequence (P24666 whole entry, looked up): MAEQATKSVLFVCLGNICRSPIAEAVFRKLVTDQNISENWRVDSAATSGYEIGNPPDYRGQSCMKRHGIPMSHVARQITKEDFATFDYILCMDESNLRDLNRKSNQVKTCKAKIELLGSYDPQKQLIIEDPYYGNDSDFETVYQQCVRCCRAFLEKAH
#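 Test system: LMPTP-A phosphatase enzyme; input: 0.625 nM LMPTP-A final; reagent: OMFP substrate, 400 µM final; compound dosing: 20 µM single dose, 3% DMSO; incubation: 50 min dark incubation at room temperature; measured by: endpoint fluorescence intensity from OMFP dephosphorylation; measure: % inhibition relative to no-enzyme and uninhibited control wells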
# SUMO1 PPI mod – modulators of human SUMO1-mediated protein-protein interactions. inhibition, % at 20 µM. P63165. SUMO1 binding to a labelled peptide, TR-FRET, 1 h. AID 602429. 0.33% of 360,000 active; in the data active = inhibition above about 37%
# Target sequence (P63165 whole entry, looked up): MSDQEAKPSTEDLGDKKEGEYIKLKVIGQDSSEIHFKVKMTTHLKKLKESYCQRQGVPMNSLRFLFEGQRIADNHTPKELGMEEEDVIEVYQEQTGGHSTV
# DSG3 Ab inh – human desmoglein-3 autoantibody binding inhibition; DSG3-coupled beads, scFv-anti-DSG3-GFP binding, flow cytometry; stronger effect = lower value; binding (percent of control), % at 10 µM; 0.48% of 310,000 active; AID 588358;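 active = binding more than 3 SD below its plate's average and above zero; inconclusive = below that plate limit but binding exactly zero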;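 note: hits lower antibody fragment binding to DSG3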
# STEP inh conf – STEP (human) phosphatase inhibition, single concentration confirmation; shares compounds with STEP block; recombinant STEP, OMFP fluorogenic substrate, fluorescence; inhibition, % at 20 µM; 32% of 520 active; AID 623866; call rule not given here
# A number is an active result; n = inactive; u = inconclusive; x = not tested or not shown.
SMILES,Scp-1 inhibitor,STEP block,LMPTP block,SUMO1 PPI mod,DSG3 Ab inh,STEP inh conf
COc1ccc(C(=O)Oc2ccc3ccc(=O)oc3c2)cc1,n,74,n,n,n,n
CCc1cc2c(=O)c(-c3ccc4c(c3)OCCO4)c(C)oc2cc1OS(C)(=O)=O,n,n,n,n,n,x
Cc1cc(C)n(C(=O)CNC(=O)c2ccc(Cl)cc2Cl)n1,n,n,n,n,x,x
O=C(Nc1ccc2oc(-c3ccncc3)nc2c1)c1ccc2c(c1)OCO2,n,74,67,44,n,n
NC1=NC2(CCCCC2)n2c(nc3ccccc32)N1,n,n,n,n,n,x
CC(C)(C)C(=O)Nc1ccc(C(=O)Nc2cccc(Oc3ccc(C(=O)O)c(C(=O)O)c3)c2)cc1,n,60,n,n,n,82
CN1CCN(Cc2nc3ccccc3c(=O)n2Cc2nc(-c3cccc([N+](=O)[O-])c3)cs2)CC1,n,43,n,n,n,n
CC1CCCN(C(=O)c2ccc3c(=O)n4nc(Nc5ccccc5)sc4nc3c2)C1 (stereo not given),x,n,n,n,n,x
CCCC(=O)Nc1sc(-c2ccccc2)c(-c2ccccc2)c1C(=O)O,n,n,n,n,n,x
Cc1ccc(N(O)C(C)(C)C)cc1,n,n,n,n,n,x
CCN1CCN(C(=S)c2ccc(OC)cc2)CC1,n,73,n,n,n,n
C=CCn1c(SCC(=O)N2CCOCC2)nc2c([nH]c3ccccc32)c1=O,n,n,n,n,n,x
CS(=O)(=O)N(Cc1ccc(C(=O)NCCSc2ccccn2)cc1)c1ccccc1,n,44,n,n,n,n
Cc1cc(N2CCOCC2)ccc1/C=C1\NC(=O)N(CC(=O)Nc2ccccc2C)C1=O,n,n,n,n,x,x
CC(=O)/C(C#N)=C1\NC(=O)C(Cc2ccccc2C)S1 (stereo not given),n,n,n,n,n,x
CCC(CC)c1nnc(NC(=O)COc2ccc3c(C)cc(=O)oc3c2)s1,n,n,n,n,n,x
CC(C)[C@H](NC(=O)N1c2ccccc2NC(=O)[C@@H]1C(C)C)C(=O)N1CCC[C@H]1C(=O)O,n,n,n,n,x,x
CC(=O)Nc1ccc(NC(=O)CCS(=O)(=O)c2ccc3c(c2)oc(=O)n3C)cc1,n,n,n,n,n,x
CCC(C)(C(=O)NC1CCCC1)N(Cc1cccs1)C(=O)Cc1cccs1 (stereo not given),n,90,n,n,n,n
Cc1nc(NC(N)=S)sc1C(=O)Nc1ccccc1,n,50,n,n,n,n
O=C(CSc1nc(C2CC2)nc2ccccc12)N1CCc2ccccc21,n,n,n,n,n,x
COC(=O)c1sc(NC(=S)NC(=O)c2cccc(C)c2)nc1C,n,n,n,n,n,x
CCOC(=O)[C@]12CCCC=C1N(Cc1cccc3ccccc13)C(=O)[C@H](CC(=O)NCCCCc1ccccc1)C2,x,x,n,n,x,x
CCCCN(CC)Cc1ccc(CNC(=S)Nc2c(C)cc(C)cc2C)o1,n,85,n,n,n,45
CC(=O)Nc1ccc(/C=C2\Sc3ccccc3C2=O)cc1,n,43,n,n,x,n
SMILES,Scp-1 inhibitor,STEP block,LMPTP block,SUMO1 PPI mod,DSG3 Ab inh,STEP inh conf
Clc1ccc(Cl)c(-c2nc(-c3ccncc3)no2)c1,n,44,n,n,n,12
COc1ccc(S(=O)(=O)Nc2ccc3c(c2)C(=O)N([C@H](C)CO)C[C@H](C)[C@@H](CN(C)C(=O)Nc2ccc(F)cc2)OCCCC[C@H](C)O3)cc1,x,n,n,n,x,x
Cc1ccc(NC(=O)c2ccc3nc(N4CCOCC4)sc3c2)c(Cl)c1,n,84,n,n,n,54
O=C(Oc1ccc2ccc(=O)oc2c1)c1ccccc1,n,n,n,n,n,x
Cn1nnc(NCc2cc(Br)ccc2OCc2ccccc2F)n1,n,66,n,n,n,n
NS(=O)(=O)c1ccccc1,n,68,n,n,n,47
O=C(Nc1ccc2oc(-c3ccncc3)nc2c1)c1ccc(Br)o1,n,67,n,n,n,n
CCN(CC)C(=O)c1ccccc1NC(=O)c1ccccc1SC,n,43,n,n,n,n
CC(=O)Nc1ccc(S(=O)(=O)Nc2ccccc2C(=O)N2CCOCC2)cc1,n,n,n,n,n,x
COc1ccc(NC(=O)Nc2cccc3c2O[C@H](CN(C)C(=O)Nc2ccccc2)[C@@H](C)CN([C@H](C)CO)C3=O)cc1,n,n,n,n,n,x
O=C(Nc1c(-c2ccc3c(c2)OCO3)[nH][nH]c1=O)c1ccccc1,x,n,n,n,x,x
CCOc1ccc(CCNC(=O)CS(=O)(=O)Cc2nc(-c3ccc(OC)cc3)oc2C)cc1,n,44,n,n,u,19
O=C(N/N=C/c1cccnc1)c1ccc(Cl)c(Cl)c1,n,n,n,n,n,x
C/C(=N\Nc1ccccn1)c1ccc(S(=O)(=O)NCc2ccco2)cc1,n,n,n,n,n,x
CC(C)c1onc(C(=O)N2CCN(c3ccccc3)CC2)c1[N+](=O)[O-],n,n,n,n,n,x
COc1cc(/C=C2/C(=O)NN(c3cccc(C)c3)C2=O)cc([N+](=O)[O-])c1O,n,51,n,n,n,45
COc1cc(/C=N/Nc2ccccc2[N+](=O)[O-])cc(OC)c1O,n,n,n,n,n,x
O=[N+]([O-])c1ccc(N=Nc2ccc(O)cc2O)cc1,n,n,n,n,n,x
Cc1cc(=O)oc2cc(NC(=S)NCc3ccccn3)ccc12,n,n,n,n,n,x
CC(=O)Nc1ccc(S(=O)(=O)Nc2cccc(-n3cnnn3)c2)cc1,n,n,n,n,n,x
OCCN1CCN(C(=S)c2ccc(Cl)cc2)CC1,n,70,n,n,x,n
CC(C)[C@H](NC(=O)N1CC(=O)Nc2ccccc21)C(=O)Nc1nccs1,n,92,n,n,u,n
COc1ccc(/C=N/NC(=O)c2ccc(NC(=O)c3cccc([N+](=O)[O-])c3)cc2)c(OC)c1,n,n,n,n,n,x
CC(Sc1nc2sc3c(c2c(=O)n1-c1ccccc1)CCCC3)C(=O)O (stereo not given),n,n,n,n,n,x
CCOc1ccc(C(=S)N2CCN(C)CC2)cc1,n,81,n,n,n,48
SMILES,Scp-1 inhibitor,STEP block,LMPTP block,SUMO1 PPI mod,DSG3 Ab inh,STEP inh conf
Cc1ccc(NC(=O)CCn2c(=S)oc3ccccc32)cc1F,n,48,n,n,n,38
O=C(Cc1cccs1)N=Nc1c(O)[nH]c2ccccc12,n,n,n,n,n,x
CCN1CCN(C(=S)c2ccc([N+](=O)[O-])cc2)CC1,n,62,n,n,n,n
O=C(Nc1ccc2oc(-c3ccccc3)nc2c1)c1cccnc1,n,n,n,n,n,x
Cc1nc(N)[nH]c(=O)c1CCCNc1ccc(CCCCC2(CCl)OCCO2)cc1,n,n,n,n,n,x
CN1C(=O)/C(=C/c2ccccc2OCc2ccc(C(=O)O)cc2)NC1=S,n,n,n,n,n,x
O=C1CSc2cc(Cl)ccc2N1,n,37,n,n,n,n
CCN1CCN(C(=S)c2ccc(Cl)cc2)CC1,n,95,n,n,n,63
O=C(O)Cc1ccccc1C(=O)O,n,n,n,n,n,x

# Screening data deposited in PubChem BioAssay by several laboratories.
